pIC50: −log10 of the molar value.
Tests used:
[1] = Inhibition of butter milk Xanthine oxidase using xanthine as substrate preincubated for 3 mins by spectrophotometry
Summary of the method: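 Buttermilk xanthine oxidase at 0.05 U/mL in 50 mM phosphate buffer with test compound; reaction started with 200 µM xanthine stock. Uric acid formation read at 293 nm, with linear Vmax over 5 min taken as initial velocity. Inhibition was calculated against the uninhibited rate, and IC50 was taken as the concentration giving 50% inhibition.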

[2] = Half life in rat liver microsomes; format: ADME
[3] = Cytotoxicity against primary rat hepatocytes; format: cell-based, Hepatocyte
[4] = Cmax in Sprague-Dawley rat at 10 mg/kg, po; format: ADME, organism-based; design: dose 10 mg/kg, route oral; conditions: in vivo
Summary of the method: (§1)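 Single oral dose of 10 mg/kg in Sprague-Dawley rats; plasma followed over 24 h; Cmax, Tmax, AUC, half-life and bioavailability derived from the plasma profile; n = 3.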

[5] = AUC (0 to last) in Sprague-Dawley rat at 10 mg/kg, po; format: ADME, organism-based; design: time 0 - last, dose 10 mg/kg, route oral; conditions: plasma; summary of the method: as §1
[6] = AUC (0 to last) in Sprague-Dawley rat at 2 mg/kg, iv; format: ADME, organism-based; design: dose 2 mg/kg, route intravenous, time 0 - last; conditions: plasma
Summary of the method: (§2)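 Single intravenous dose of 2 mg/kg in Sprague-Dawley rats; AUC, half-life, clearance and Vd derived from the plasma profile; n = 3.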

[7] = AUC (0 to infinity) in Sprague-Dawley rat at 2 mg/kg, iv; format: ADME, organism-based; design: time infinity, dose 2 mg/kg, route intravenous; conditions: plasma; summary of the method: as §2
[8] = Half life in Sprague-Dawley rat at 2 mg/kg, iv; format: ADME, organism-based; design: dose 2 mg/kg, route intravenous; conditions: in vivo; summary of the method: as §2
[9] = Clearance in Sprague-Dawley rat at 2 mg/kg, iv; format: ADME, organism-based; design: dose 2 mg/kg, route intravenous; conditions: in vivo; summary of the method: as §2
[10] = Volume of distribution in Sprague-Dawley rat at 2 mg/kg, iv; format: ADME, organism-based; design: dose 2 mg/kg, route intravenous; conditions: in vivo; summary of the method: as §2
Rattus norvegicus = assay: Inhibition of uric acid production in Sprague-Dawley rat at 10 mg/kg, po measured 1 hr post dose; format: functional
Summary of the method: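 Male SD rats (about 200 g) received potassium oxonate 300 mg/kg i.p. in 0.8% carboxymethylcellulose. One hour later, compound at 10 mg/kg in PEG400/ethanol (2:1) was given orally, and blood was sampled 1 h after dosing. Plasma uric acid was scaled with the normal group as 100% and the oxonate control as 0% inhibition. ANOVA with Dunnett's post-test was used.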

[11] = AUC (0 to infinity) in Sprague-Dawley rat at 10 mg/kg, po; format: ADME, organism-based; design: time infinity, dose 10 mg/kg, route oral; conditions: plasma; summary of the method: as §1
[12] = Tmax in Sprague-Dawley rat at 10 mg/kg, po; format: ADME, organism-based; design: dose 10 mg/kg, route oral; conditions: in vivo; summary of the method: as §1
[13] = Half life in Sprague-Dawley rat at 10 mg/kg, po; format: ADME, organism-based; design: dose 10 mg/kg, route oral; conditions: in vivo; summary of the method: as §1
[14] = Oral bioavailability in Sprague-Dawley rat at 10 mg/kg; format: ADME, organism-based; conditions: in vivo; summary of the method: as §1
Plasma = assay: Plasma concentration in Sprague-Dawley rat at 10 mg/kg, po; format: ADME, organism-based; design: dose 10 mg/kg, route oral; conditions: in vivo
Summary of the method: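 Oral dose of 10 mg/kg in Sprague-Dawley rats; plasma concentration measured 1 h after administration.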

Row | Structure (SMILES) | pIC50 [1] | half-life [2] [h] | inhibition in vivo at 10 mg/kg (Rattus norvegicus) [%] | also measured
1 | Cc1nc(-c2ccc3c(ccn3CC(C)C)c2)sc1C(=O)O | 6.96 | 0.458 |  | 
2 | Cc1nc(-c2ccc3c(c2)c(Cl)cn3CC(C)C)sc1C(=O)O | 8.24 | 0.103 |  | 
3 | Cc1nc(-c2ccc3c(c2)c(Cl)cn3C(C)C)sc1C(=O)O | 8.14 | 1.6 |  | 
4 | Cc1nc(-c2ccc3c(c2)c(Cl)c(C)n3CC(C)C)sc1C(=O)O | 7.80 | 0.11 |  | 
5 | Cc1nc(-c2ccc3c(c2)c([N+](=O)[O-])cn3C(C)C)sc1C(=O)O | 8.38 | 1.32 |  | 
6 | COCCn1cc([N+](=O)[O-])c2cc(-c3nc(C)c(C(=O)O)s3)ccc21 | 7.92 |  |  | 
7 | Cc1nc(-c2ccc3c(c2)c(C#N)cn3CC(C)C)sc1C(=O)O | 8.26 | 1.76 |  | CC50 [3]: 82000 nM
8 | CC(C)n1cc(C#N)c2cc(-c3ncc(C(=O)O)s3)ccc21 | 8.36 |  |  | Cmax [4]: 940 ng/mL; AUC(0-t) [5]: 5390 ng·h/mL
9 | CC(C)n1cc(C#N)c2cc(-c3nc(C(F)(F)F)c(C(=O)O)s3)ccc21 | 6.05 |  |  | 
10 | COc1nc(-c2ccc3c(c2)c(C#N)cn3C(C)C)sc1C(=O)O | 7.05 |  |  | 
11 | Cc1nc(-c2ccc3c(c2)c(C#N)cn3C(C)C)sc1C(=O)O | 8.46 |  | 60 | AUC(0-t) [6]: 12400 ng·h/mL; AUC(0-inf) [7]: 12500 ng·h/mL; half-life [8]: 4.37 h; clearance [9]: 2.69 mL/min/kg; Vd [10]: 0.635 L/kg; Cmax [4]: 3980 ng/mL; AUC(0-t) [5]: 47300 ng·h/mL; CC50 [3]: 200000 nM; AUC(0-inf) [11]: 52900 ng·h/mL; Tmax [12]: 6 h; half-life [13]: 7.95 h; bioavailability [14]: 84.3%
12 | Cc1nc(-c2ccc3c(c2)c(C#N)c(C)n3C(C)C)sc1C(=O)O | 7.97 |  | 8.6 | 
13 | Cc1nc(-c2ccc3c(c2)c(C#N)cn3C(C)CF)sc1C(=O)O (configuration not stated) | 8.31 |  | 22.3 | 
14 | Cc1nc(-c2ccc3c(c2)c(C#N)cn3C(C)CO)sc1C(=O)O (configuration not stated) | 8.52 |  | 8.5 | 
15 | COCC(C)n1cc(C#N)c2cc(-c3nc(C)c(C(=O)O)s3)ccc21 (configuration not stated) | 8.05 |  | 14.1 | 
16 | Cc1nc(-c2ccc3c(c2)c(C#N)cn3CCS(C)(=O)=O)sc1C(=O)O | 7.91 |  | 0 | Cp (Plasma): < 20 ng/mL
17 | CC(=O)NCCn1cc(C#N)c2cc(-c3nc(C)c(C(=O)O)s3)ccc21 | 8.25 |  | 0 | Cp (Plasma): < 20 ng/mL
18 | Cc1nc(-c2ccc3c(c2)c(C#N)cn3CCNS(C)(=O)=O)sc1C(=O)O | 8.22 |  | 0 | 
19 | Cc1nc(-c2ccc3c(c2)c(C#N)cn3Cc2ccccc2)sc1C(=O)O | 8.41 |  | 10 | 
20 | Cc1nc(-c2ccc3c(c2)c(C#N)cn3Cc2ccc(F)cc2F)sc1C(=O)O | 8.07 |  | 16 | 
21 | Cc1nc(-c2ccc(OCC(C)C)c(C#N)c2)sc1C(=O)O [FEBUXOSTAT] | 8.51 | 2.9 |  | Cmax [4]: 16400 ng/mL; AUC(0-t) [5]: 61500 ng·h/mL

— ChEMBL document CHEMBL3399928, “Design and synthesis of novel 2-(indol-5-yl)thiazole derivatives as xanthine oxidase inhibitors” (Bioorg Med Chem Lett, 2015)
